Measurements reported in ChEMBL document CHEMBL1133541, “Conformationally constrained butyrophenones with affinity for dopamine (D(1), D(2), D(4)) and serotonin (5-HT(2A), 5-HT(2B), 5-HT(2C)) receptors: synthesis of aminomethylbenzo[b]furanones and their evaluation as antipsychotics” (J Med Chem, 2000).

Legend:
[1] = target: T1, 5-hydroxytryptamine receptor 2B (Rattus norvegicus, UniProt P30994); assay: Compound was evaluated for antagonism against serotonin (5-hydroxytryptamine 2B receptor ) receptor; type: functional; conditions: read-out: pA2 (converted)
How it was run: (§1)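 Rat stomach fundus strips in modified Krebs solution, 37 °C, carbogen-aerated organ baths; serotonin cumulative concentration-response curves (0.01 nM-10 µM), runs alternating with and without antagonist, 60 min rest between. Antagonism expressed as pA2 (-log antagonist concentration maintaining response when agonist doubled); 3-4 replicate experiments.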

[2] = target: T2, 5-hydroxytryptamine receptor 2A (Rattus norvegicus, UniProt P14842); assay: In vitro affinity against serotonin 5-hydroxytryptamine 2A receptor
[3] = system: Mus musculus; assay: Effective dose administered in apomorphine induced climbing test in mice (in vivo); Value ranges from 0.8-1.44; type: functional
[4] = system: Mus musculus; assay: Antipsychotic activity was determined in mice or rat within 20-30 min of administration
[5] = target: T2, 5-hydroxytryptamine receptor 2A; assay: In vitro affinity against serotonin ( 5-hydroxytryptamine 2A receptor ) receptor
How it was run: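 Rat frontal cortex membranes (male Sprague-Dawley), preincubated 37 °C 15 min to remove endogenous 5-HT, in Tris-HCl pH 8.07 with 4 mM CaCl2 and 0.1% ascorbic acid. [3H]ketanserin competition in triplicate, 1 µM methysergide masking as required, 30 min at 37 °C; filtration on PEI-soaked GF/C, scintillation counting; two replicate experiments.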

[6] = system: Mus musculus; assay: Effective dose administered in catalepsy test in mice (in vivo); type: functional
How it was run: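 Mice (n = 6-12) tested 30 min after dosing: forepaws on one horizontal wire, hindpaws on another 6 cm away and 2 cm lower. Posture held over 30 s counted as catalepsy; ED50 by Litchfield-Wilcoxon method.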

[7] = In vitro affinity against Dopamine receptor D4; parameters: species or system Bos taurus
[8] = target: D(1A) dopamine receptor (Rattus norvegicus, UniProt P18901); assay: In vitro affinity against Dopamine receptor D1
[9] = target: T1, 5-hydroxytryptamine receptor 2B; assay: Compound was evaluated for antagonism against serotonin (5-hydroxytryptamine 2B) receptor; type: functional; conditions: read-out: pA2 (converted); how it was run: as §1
[10] = target: T3, 5-hydroxytryptamine receptor 2C (Homo sapiens) (UniProt P28335); conditions: Bos taurus; 10e-6 M
T3 sequence (whole entry): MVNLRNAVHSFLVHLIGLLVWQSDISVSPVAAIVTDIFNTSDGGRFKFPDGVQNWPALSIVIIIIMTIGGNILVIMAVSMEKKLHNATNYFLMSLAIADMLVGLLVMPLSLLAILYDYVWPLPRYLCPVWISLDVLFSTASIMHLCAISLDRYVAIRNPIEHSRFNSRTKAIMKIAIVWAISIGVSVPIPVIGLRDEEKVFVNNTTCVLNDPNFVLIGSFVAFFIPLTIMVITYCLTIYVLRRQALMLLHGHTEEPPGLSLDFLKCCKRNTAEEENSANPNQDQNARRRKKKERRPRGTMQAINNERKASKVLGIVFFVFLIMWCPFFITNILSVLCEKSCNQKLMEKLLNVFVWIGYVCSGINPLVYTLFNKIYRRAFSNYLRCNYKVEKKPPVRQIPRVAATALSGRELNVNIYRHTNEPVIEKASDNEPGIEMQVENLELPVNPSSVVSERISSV

[11] = target: T3, 5-hydroxytryptamine receptor 2C (Homo sapiens); conditions: Bos taurus; 10e-6 M; remark: listed apart in the source
[12] = system: Mus musculus; assay: Effective dose administered in apomorphine induced climbing test in mice (in vivo); type: functional

T1 sequence (P30994 whole entry): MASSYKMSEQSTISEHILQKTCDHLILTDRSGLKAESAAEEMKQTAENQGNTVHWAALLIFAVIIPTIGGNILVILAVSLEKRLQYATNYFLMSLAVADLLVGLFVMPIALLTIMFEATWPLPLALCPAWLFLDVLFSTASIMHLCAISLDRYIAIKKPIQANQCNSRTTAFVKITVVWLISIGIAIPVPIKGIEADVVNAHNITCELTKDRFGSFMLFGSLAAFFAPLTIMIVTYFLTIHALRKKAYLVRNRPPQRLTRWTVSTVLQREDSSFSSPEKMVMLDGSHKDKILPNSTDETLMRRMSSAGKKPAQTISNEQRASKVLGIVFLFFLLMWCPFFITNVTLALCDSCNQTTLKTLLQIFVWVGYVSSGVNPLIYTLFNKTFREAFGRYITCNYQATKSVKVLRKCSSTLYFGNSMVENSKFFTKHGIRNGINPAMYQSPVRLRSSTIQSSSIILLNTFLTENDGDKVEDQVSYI
T2 sequence (P14842 whole entry): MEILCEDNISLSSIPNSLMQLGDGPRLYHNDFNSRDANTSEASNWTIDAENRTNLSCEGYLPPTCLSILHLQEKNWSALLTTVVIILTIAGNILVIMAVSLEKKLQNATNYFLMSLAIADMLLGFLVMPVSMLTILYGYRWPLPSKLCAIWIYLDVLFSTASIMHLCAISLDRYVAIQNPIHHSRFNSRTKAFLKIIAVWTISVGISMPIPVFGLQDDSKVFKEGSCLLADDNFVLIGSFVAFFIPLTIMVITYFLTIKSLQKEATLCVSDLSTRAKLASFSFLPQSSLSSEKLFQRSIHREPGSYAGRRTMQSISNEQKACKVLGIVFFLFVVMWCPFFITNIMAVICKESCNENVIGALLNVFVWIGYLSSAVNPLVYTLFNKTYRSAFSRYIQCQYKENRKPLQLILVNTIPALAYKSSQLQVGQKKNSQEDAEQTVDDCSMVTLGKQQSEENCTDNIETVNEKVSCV
Sequence of D(1A) dopamine receptor (P18901 whole entry): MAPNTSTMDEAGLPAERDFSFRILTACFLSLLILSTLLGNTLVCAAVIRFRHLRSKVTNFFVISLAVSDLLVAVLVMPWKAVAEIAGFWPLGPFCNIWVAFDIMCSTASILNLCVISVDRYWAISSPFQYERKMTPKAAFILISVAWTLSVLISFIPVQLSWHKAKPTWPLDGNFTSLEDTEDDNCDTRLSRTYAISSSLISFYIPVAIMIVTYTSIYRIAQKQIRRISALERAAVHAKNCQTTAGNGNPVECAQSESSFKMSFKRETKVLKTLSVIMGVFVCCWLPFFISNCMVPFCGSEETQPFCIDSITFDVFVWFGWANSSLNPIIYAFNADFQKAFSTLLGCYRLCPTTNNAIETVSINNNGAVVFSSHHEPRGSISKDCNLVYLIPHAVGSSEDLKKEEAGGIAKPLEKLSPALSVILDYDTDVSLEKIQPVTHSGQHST

Kb [1] [nM] | Ki [2] [nM] | Log Ki [7] | SMILES | further results
646 | 2290 | – | COc1ccccc1N1CCN(CC2CC(=O)c3ccoc3C2)CC1 (stereo not given) | –
– | – | -7.04 | O=C1CC(CN2CCC(C(=O)c3ccc(F)cc3)CC2)Cc2occc21 (stereo not given) | ED50 [3]: 0.95 mg/kg; ED50 [4]: 1.21 mg/kg; Ki [5]: 51.3 nM; ED50 [6]: 3.44 mg/kg; Ki [8]: 195 nM; Kb [9]: 195 nM
589 | 1260 | – | O=C(CCCCN1CCN(CC2CC(=O)c3ccoc3C2)CC1)c1ccc(F)cc1 (stereo not given) | Inhibition [10]: 44.3%
437 | 955 | – | O=C(CCCN1CCN(CC2CC(=O)c3ccoc3C2)CC1)c1ccc(F)cc1 (stereo not given) | Inhibition [11]: 3.7%
> 100000 | – | – | O=C1CC(CN2CCN(c3ccccc3)CC2)Cc2occc21 (stereo not given) | Ki [5]: 21.9 nM
3470 | 8320 | – | O=C1CC(CN2CCN(c3ccccn3)CC2)Cc2occc21 (stereo not given) | –
245 | 10.7 | -7.68 | O=C1CC(CN2CCC(c3noc4cc(F)ccc34)CC2)Cc2occc21 (stereo not given) | ED50 [4]: 0.48 mg/kg; ED50 [6]: 3.84 mg/kg; ED50 [12]: 0.34 mg/kg; Ki [8]: 28.8 nM
– | – | -8.2 | O=C(CCCN1CCC(O)(c2ccc(Cl)cc2)CC1)c1ccc(F)cc1 [HALOPERIDOL] | –

SMILES | Kb [1] [nM] | Ki [2] [nM] | Log Ki [7] | further results
O=C1CC(CN2CCN(c3ncccn3)CC2)Cc2occc21 (stereo not given) | 1820 | > 100000 | – | –
CN1CCN(C2=Nc3cc(Cl)ccc3Nc3ccccc32)CC1 [CLOZAPINE] | – | – | -7.42 | –
